In ChEMBL document CHEMBL3272013, “Synthesis and biological evaluation of substituted 2,2'-oxybis(propionic acid) derivatives and related compounds” (1976):
Several values for one entry are separate records, joined by “and”; a condition that tells them apart may be missing. Equal values may be shown once.

Tests used:
Assay type in all cases: functional
Rattus norvegicus [1] = test: Hypolipidemic activity in albino Wistar Royal Hart rat assessed as change in plasma triglyceride level at 120 mg/kg, po for 3 days
Procedure, shortened: (§1)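 Male albino Wistar Royal Hart rats (160–180 g) were kept 7 days on drug-free ground Purina Lab Chow, then grouped six per group. Compound was given orally, once daily, for 3 or 6 days. Controls received no compound. Rats were anesthetized with sodium hexobarbital and bled from the carotid artery. Serum (1.0 ml) went into 9.0 ml 2-propanol with zeolite-copper hydroxide/Lloyd reagent, shaken 1 h. Cholesterol and triglyceride were autoanalyzed on the same sample. Change is given as % of control.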

Rattus norvegicus [2] = test: Hypolipidemic activity in albino Wistar Royal Hart rat assessed as change in plasma cholesterol level at 120 mg/kg, po for 3 days; procedure, shortened: as §1
Rattus norvegicus [3] = test: Hypolipidemic activity in albino Wistar Royal Hart rat assessed as change in plasma cholesterol level at 60 mg/kg, po for 6 days; procedure, shortened: as §1
Rattus norvegicus [4] = test: Hypolipidemic activity in albino Wistar Royal Hart rat assessed as change in plasma triglyceride level at 60 mg/kg, po for 3 days; procedure, shortened: as §1
Rattus norvegicus [5] = test: Hypolipidemic activity in albino Wistar Royal Hart rat assessed as change in plasma cholesterol level at 250 mg/kg, po for 6 days; procedure, shortened: as §1
Rattus norvegicus [6] = test: Hypolipidemic activity in albino Wistar Royal Hart rat assessed as change in plasma triglyceride level at 250 mg/kg, po for 6 days; procedure, shortened: as §1
Rattus norvegicus [7] = test: Hypolipidemic activity in albino Wistar Royal Hart rat assessed as change in plasma triglyceride level at 300 mg/kg, po for 6 days; procedure, shortened: as §1
Rattus norvegicus [8] = test: Hypolipidemic activity in albino Wistar Royal Hart rat assessed as change in plasma cholesterol level at 300 mg/kg, po for 6 days; procedure, shortened: as §1
Rattus norvegicus [9] = test: Hypolipidemic activity in albino Wistar Royal Hart rat assessed as change in plasma cholesterol level at 250 mg/kg, po for 3 days; procedure, shortened: as §1
Rattus norvegicus [10] = test: Hypolipidemic activity in albino Wistar Royal Hart rat assessed as change in plasma triglyceride level at 250 mg/kg, po for 3 days; procedure, shortened: as §1
Rattus norvegicus [11] = test: Hypolipidemic activity in albino Wistar Royal Hart rat assessed as change in plasma cholesterol level at 120 mg/kg, po for 6 days; procedure, shortened: as §1
Rattus norvegicus [12] = test: Hypolipidemic activity in albino Wistar Royal Hart rat assessed as change in plasma cholesterol level at 60 mg/kg, po for 3 days; conditions: in the assay text read “for 6 days” for “for 3 days”; procedure, shortened: as §1
Rattus norvegicus [13] = test: Hypolipidemic activity in albino Wistar Royal Hart rat assessed as change in plasma triglyceride level at 120 mg/kg, po for 6 days; procedure, shortened: as §1
Rattus norvegicus [14] = test: Hypolipidemic activity in albino Wistar Royal Hart rat assessed as change in plasma triglyceride level at 60 mg/kg, po for 6 days; procedure, shortened: as §1
Rattus norvegicus [15] = test: Hypolipidemic activity in albino Wistar Royal Hart rat assessed as change in plasma triglyceride level at 30 mg/kg, po for 6 days; procedure, shortened: as §1
Rattus norvegicus [16] = test: Hypolipidemic activity in albino Wistar Royal Hart rat assessed as change in plasma cholesterol level at 30 mg/kg, po for 6 days; procedure, shortened: as §1
[17] = in the assay text read “for 3 days” for “for 6 days”

Q: Which Activity (Rattus norvegicus [1]) does the source give for `CC(C)(O)C#CC(C)(O)c1ccc(Cl)cc1` (centres undefined) here?
A: 6%

Q: And the Activity (Rattus norvegicus [2])?
A: 11%

Q: Which Activity (Rattus norvegicus [1]) does the source give for `CC1(C)OC(c2ccccc2)(c2ccc(Cl)cc2)/C(=N\O)C1=O` (centres undefined) here?
A: -29%

Q: What about the Activity (Rattus norvegicus [2]) of the same compound?
A: -6%

Q: `CC1(C)OC(c2ccccc2)(c2ccccc2)C(=O)N(Cc2ccccc2)C1=O` was tested. Which Activity (Rattus norvegicus [3]; [17]) did it give?
A: -9%

Q: What about the Activity (Rattus norvegicus [4]) of the same compound?
A: -7%

Q: How did the Activity (Rattus norvegicus [1]) turn out when `O=C(c1ccccc1)N1CCC(O)(/C=C\C2(O)CCN(C(=O)c3ccccc3)CC2)CC1` was run?
A: 27%

Q: And the Activity (Rattus norvegicus [2])?
A: -3%

Q: What does the source list for `CC1(C)CN(Cc2ccccc2)CC(c2ccccc2)(c2ccccc2)O1.Cl`?
A: Activity (Rattus norvegicus [1]): -15%; Activity (Rattus norvegicus [2]): 0%

Q: Which results are given for `CN1CCC(O)(C#CC2(O)CCN(C)CC2)CC1`?
A: Activity (Rattus norvegicus [1]): 43%; Activity (Rattus norvegicus [2]): 19%

Q: `CN1CCC(O)(CCC2(O)CCN(C)CC2)CC1` was tested. Which Activity (Rattus norvegicus [1]) did it give?
A: 29%

Q: And the Activity (Rattus norvegicus [2])?
A: -4%

Q: Which results are given for `CC(C)(OC(C)(C)C(=O)O)C(=O)O`?
A: Activity (Rattus norvegicus [1]): -32%; Activity (Rattus norvegicus [2]): 4%

Q: For `COC(=O)C(C)(C)OC(C)(C(=O)OC)c1ccc(Cl)cc1` (centres undefined), which Activity (Rattus norvegicus [1]) is on record?
A: 9%

Q: And the Activity (Rattus norvegicus [2])?
A: 29%

Q: How did the Activity (Rattus norvegicus [1]) turn out when `CC1(C)OC(c2ccccc2)(c2ccccc2)C(=O)N(c2ccccc2)C1=O` was run?
A: 8%

Q: What about the Activity (Rattus norvegicus [2]) of the same compound?
A: -6%

Q: With `CC1(C)OC(c2ccccc2)(c2ccccc2)/C(=N\O)C1=O` as the compound, how does the Activity (Rattus norvegicus [1]) read?
A: -19%

Q: What about the Activity (Rattus norvegicus [2]) of the same compound?
A: -6%

Q: What does the source list for `CC1(C)OC(c2ccccc2)(c2ccc(Cl)cc2)C(=O)N(Cc2ccccc2)C1=O` (centres undefined)?
A: Activity (Rattus norvegicus [5]): -7%; Activity (Rattus norvegicus [6]): -4%

Q: How did the Activity (Rattus norvegicus [1]) turn out when `COC(=O)C(C)(C)OC1(C(=O)OC)CCCCC1` was run?
A: 8%

Q: And the Activity (Rattus norvegicus [2])?
A: -8%

Q: How did the Activity (Rattus norvegicus [1]) turn out when `CC1(C)OC(c2ccccc2)(c2ccccc2)C(=O)N(Cc2ccc(Cl)cc2)C1=O` was run?
A: -16%

Q: What about the Activity (Rattus norvegicus [2]) of the same compound?
A: -9%

Q: What does the source list for `CC1(C)C=CC(c2ccccc2)(c2ccc(Cl)cc2)O1` (centres undefined)?
A: Activity (Rattus norvegicus [3]; [17]): -11%; Activity (Rattus norvegicus [4]): -17%

Q: `CC(=O)N1CCC2(CC1)CCC(C)(C)O2` was tested. Which Activity (Rattus norvegicus [5]) did it give?
A: -11%

Q: What about the Activity (Rattus norvegicus [6]) of the same compound?
A: -39%

Q: Which results are given for `CCOC(=O)C(C)(C)Oc1ccc(Cl)cc1` [CLOFIBRATE]?
A: Activity (Rattus norvegicus [7]): -49%; Activity (Rattus norvegicus [8]): -34%

Q: For `CC1(C)C=CC(C)(c2ccccc2)O1` (centres undefined), which Activity (Rattus norvegicus [1]) is on record?
A: 27%

Q: And the Activity (Rattus norvegicus [2])?
A: -7%

Q: `CC(=O)N1CCC(O)(/C=C\C(C)(C)O)CC1` was tested. Which Activity (Rattus norvegicus [1]) did it give?
A: 92%

Q: What about the Activity (Rattus norvegicus [2]) of the same compound?
A: 21%

Q: Which Activity (Rattus norvegicus [1]) does the source give for `CC(C)(O)C#CC(O)(c1ccncc1)c1ccc(Cl)cc1` (centres undefined) here?
A: 34%

Q: What about the Activity (Rattus norvegicus [2]) of the same compound?
A: 30%

Q: For `CC1(C)C=CC(c2ccncc2)(c2ccc(Cl)cc2)O1` (centres undefined), which Activity (Rattus norvegicus [1]) is on record?
A: -65%

Q: And the Activity (Rattus norvegicus [2])?
A: 32%

Q: How did the Activity (Rattus norvegicus [3]; 60 mg/kg) turn out when `CC1(C)OC(c2ccncc2)(c2ccc(Cl)cc2)C2OC21` (centres undefined) was run?
A: -8% and -6%

Q: Which Activity (Rattus norvegicus [9]) does the source give for `CN1CCC(O)(/C=C\C2(O)CCN(C)CC2)CC1` here?
A: -17%

Q: And the Activity (Rattus norvegicus [10])?
A: -28%

Q: What does the source list for `CC1(C)OC(C)(C)C(=O)N(Cc2ccc(Cl)cc2)C1=O`?
A: Activity (Rattus norvegicus [1]): 50%; Activity (Rattus norvegicus [2]): -3%

Q: How did the Activity (Rattus norvegicus [2]; 120 mg/kg) turn out when `CC1(C)OC(c2ccccc2)(c2ccc(Cl)cc2)C2OC21` (centres undefined) was run?
A: -11% and -12%

Q: How did the Activity (Rattus norvegicus [1]) turn out when `CC(C)(OC(C(=O)O)(c1ccccc1)c1ccc(Cl)cc1)C(=O)O` (centres undefined) was run?
A: 33%

Q: What about the Activity (Rattus norvegicus [2]) of the same compound?
A: 6%

Q: Which Activity (Rattus norvegicus [1]) does the source give for `CC1(C)CN(Cc2ccccc2)CC(C)(C)O1` here?
A: 9%

Q: What about the Activity (Rattus norvegicus [2]) of the same compound?
A: -14%

Q: How did the Activity (Rattus norvegicus [11]) turn out when `CC(C)(CNCc1ccc(Cl)cc1)OC(C)(C)CNCc1ccc(Cl)cc1.Cl` was run?
A: -15%

Q: What about the Activity (Rattus norvegicus [5]) of the same compound?
A: -7%

Q: And the Activity (Rattus norvegicus [12])?
A: -25%

Q: And the Activity (Rattus norvegicus [6])?
A: -77%

Q: And the Activity (Rattus norvegicus [13])?
A: -64%

Q: And the Activity (Rattus norvegicus [14])?
A: -9%

Q: What does the source list for `CC1(C)OC(C)(c2ccccc2)C2OC21` (centres undefined)?
A: Activity (Rattus norvegicus [5]): -11%; Activity (Rattus norvegicus [6]): -6%

Q: Which Activity (Rattus norvegicus [1]) does the source give for `CC1(C)CN(Cc2ccc(Cl)cc2)CC(c2ccccc2)(c2ccccc2)O1` here?
A: -45%

Q: And the Activity (Rattus norvegicus [2])?
A: 12%

Q: For `CN1CCC(OC(=O)C(Oc2ccc(Cl)cc2)Oc2ccc(Cl)cc2)CC1` [LIFIBRATE], which Activity (Rattus norvegicus [15]) is on record?
A: -50%

Q: What about the Activity (Rattus norvegicus [16]) of the same compound?
A: -30%

Q: With `CN1CCC(O)(C#CC(C)(C)O)CC1` as the compound, how does the Activity (Rattus norvegicus [1]) read?
A: 86%

Q: What about the Activity (Rattus norvegicus [2]) of the same compound?
A: 20%

Q: With `CC1(C)CN(Cc2ccc(Cl)cc2)CC(C)(C)O1` as the compound, how does the Activity (Rattus norvegicus [1]) read?
A: -10%

Q: What about the Activity (Rattus norvegicus [2]) of the same compound?
A: -3%

Q: Which results are given for `CC(=O)N1CCC(O)(CCC(C)(C)O)CC1`?
A: Activity (Rattus norvegicus [1]): -22%; Activity (Rattus norvegicus [2]): -7%

Q: Which Activity (Rattus norvegicus [1]) does the source give for `CC(C)(OC(C(=O)O)(c1ccccc1)c1ccccc1)C(=O)O` here?
A: 8%

Q: And the Activity (Rattus norvegicus [2])?
A: -11%

Q: For `CN1CCC(O)(/C=C\C(C)(C)O)CC1.Cl`, which Activity (Rattus norvegicus [1]) is on record?
A: -10%

Q: What about the Activity (Rattus norvegicus [2]) of the same compound?
A: -4%

Q: `OC1(CCC(O)(c2ccccc2)c2ccccc2)CCCCC1` was tested. Which Activity (Rattus norvegicus [1]) did it give?
A: 74%

Q: What about the Activity (Rattus norvegicus [2]) of the same compound?
A: -5%

Q: `COC(=O)C(C)(C)OC(C)(C(=O)OC)c1ccccc1` (centres undefined) was tested. Which Activity (Rattus norvegicus [1]) did it give?
A: -3%

Q: What about the Activity (Rattus norvegicus [2]) of the same compound?
A: 0%

Q: Which results are given for `CC1(C)OC(C)(C)C(=O)N(Cc2ccccc2)C1=O`?
A: Activity (Rattus norvegicus [1]): 51%; Activity (Rattus norvegicus [2]): 35%

Q: For `CC(OC1(C(=O)O)CCCCC1)(C(=O)O)c1ccccc1` (centres undefined), which Activity (Rattus norvegicus [1]) is on record?
A: -2%

Q: And the Activity (Rattus norvegicus [2])?
A: 28%

Q: How did the Activity (Rattus norvegicus [1]) turn out when `CC(C)(O)C#CC(O)(c1ccccc1)c1ccc(Cl)cc1` (centres undefined) was run?
A: 3%

Q: What about the Activity (Rattus norvegicus [2]) of the same compound?
A: 48%
